Screens deposited in PubChem BioAssay by The Scripps Research Institute Molecular Screening Center.
Sampled rows, rich in hits. Any-hit rate of the full collection: about 0.55%.
zfTRPN1 agonist – agonists of zebrafish TRPN1 channel | activation, % at 3 µM | HEK293 zebrafish TRPN1-YFP, Fluo-8 calcium fluorescence; 100% = response to 87 µM carbachol | 220,000 tested, 0.18% active;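 active means activation above its plate's cutoff, the mean activation of test wells on that plate plus 3 SD, cut at about 19% in these data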;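 further: 0% = DMSO alone and 100% = 87 µM carbachol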
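Material: zebrafish TRPN1-YFP in HEK293 cells; Doses: single test compound dose, 3 µM nominal, 0.3% DMSO; Timing: dye loading 1 h at 37 °C, then 30 min room temperature; Technique: intracellular calcium fluorescence with Fluo-8; Benchmarks: high carbachol 87 µM, low DMSO alone.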
OXTR ag – activates the human oxytocin receptor; P30559; CHO-OTR cells, Fluo-8 calcium fluorescence; normalized: DMSO 0%, oxytocin 100%; activation, % at 3 µM; 320,000 tested, 0.32% active;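 active means activation above the mean of all tested compounds plus 3 SD, cutoff set per screening run, cut at about 20% in these data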;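 further: peak over basal fluorescence ratio from a 100 s FLIPR kinetic read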
OXTR potentiate – potentiates the human oxytocin receptor response; P30559; CHO-OTR cells, Fluo-8 calcium fluorescence, potentiator mode; 0% = oxytocin EC15, 100% = EC100; activation, % at 3 µM; 320,000 tested, 0.061% active; AID 2445;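 active means activation above that plate's cutoff, the mean activation of tested compounds plus 3 SD, cut at about 6.6% in these data, passing the limit was not always enough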;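 further: 100% uses oxytocin at 75 nM as the full agonist control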
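Material: CHO-OTR cells, human receptor; compound dosing: single dose, 3.0 µM nominal final compound concentration; schedule: 6 min compound pre-incubation at room temperature, 100 s kinetic read; measured by: kinetic Fluo-8 calcium fluorescence; read-out basis: % activation vs EC15 and EC100 oxytocin; controls: EC15 oxytocin alone as 0%, 75 nM oxytocin as 100%; replicates: singlicate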
TRPML3 agonist – human mucolipin-3 channel agonism; Q8TDD5; HEK293 TRPML3-YFP, Fluo-8 calcium fluorescence; 100% = the carbachol control signal; activation, % at 3 µM; 220,000 tested, 0.29% active; AID 1448;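 active means activation above its plate's cutoff, the mean activation of the plate's test wells plus 3 SD, cut at about 12% in these data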;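 further: 0% = DMSO only wells and 100% = carbachol wells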
Target sequence (Q8TDD5 whole entry, looked up): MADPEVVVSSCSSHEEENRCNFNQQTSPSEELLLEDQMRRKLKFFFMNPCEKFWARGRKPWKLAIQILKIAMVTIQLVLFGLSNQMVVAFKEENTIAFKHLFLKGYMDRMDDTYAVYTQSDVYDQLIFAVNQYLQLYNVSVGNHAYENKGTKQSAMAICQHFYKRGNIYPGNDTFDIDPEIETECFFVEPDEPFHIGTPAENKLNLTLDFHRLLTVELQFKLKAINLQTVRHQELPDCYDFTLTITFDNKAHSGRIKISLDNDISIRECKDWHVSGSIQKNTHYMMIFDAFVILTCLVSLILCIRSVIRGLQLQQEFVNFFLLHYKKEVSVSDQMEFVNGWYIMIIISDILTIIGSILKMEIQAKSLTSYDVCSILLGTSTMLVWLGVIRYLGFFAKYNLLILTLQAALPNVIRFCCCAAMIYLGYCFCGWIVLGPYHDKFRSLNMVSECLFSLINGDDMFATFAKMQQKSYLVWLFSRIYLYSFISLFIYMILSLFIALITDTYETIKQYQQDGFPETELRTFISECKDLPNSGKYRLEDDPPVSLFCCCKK
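Test system: HEK293 cells stably carrying human TRPML3-YFP; Doses: single dose, 3 µM final nominal compound, 0.3% DMSO final; Schedule: dye loading 1 h 37 °C then 30 min ambient, 125 s read; Technique: Fluo-8 calcium fluorescence; Benchmarks: high control carbachol 87 µM, low control DMSO.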
V1R ag counter – V1a receptor agonism, counter-screen for OXTR agonists | P37288 | activation, % at 3 µM | 320,000 tested, 0.25% active | CHO-V1R cells, Fluo-8 calcium fluorescence, agonist mode; 0% DMSO, 100% 3 nM vasopressin;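 active means activation above the mean activation of all tested compounds plus 3 SD, per screening run, cut at about 20% in these data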;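 further: signal is peak over basal fluorescence ratio across a 100 second FLIPR read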
TRPN1 counter – counter-screen for TRPML3 agonists: agonists of zebrafish TRPN1 channel; shares compounds with TRPML3 agonist; activation, % at 3 µM; 310 tested, 10% active; HEK293 zebrafish TRPN1-YFP, Fluo-8 calcium fluorescence; scaled: carbachol wells 100%, DMSO wells 0%;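 active means mean activation over replicates above a set limit taken from the earlier TRPN1 channel primary screen, cut at about 19% in these data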;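 further: 100% = carbachol and 0% = 0.3% DMSO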
TRPML3 ag conf – human TRPML3 agonism, confirmation; shares compounds with TRPML3 agonist; HEK293 TRPML3-YFP, Fluo-8 calcium fluorescence; 100% set by carbachol, 0% by DMSO; activation, % at 3 µM; 310 tested, 80% active; AID 1526;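 active means activation above a set limit derived from the earlier primary screen, cut at about 12% in these data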
* marks the source's active call; other numbers are inactive results; x = not tested or not shown.

SMILES | zfTRPN1 agonist | OXTR ag | OXTR potentiate | TRPML3 agonist | V1R ag counter | TRPN1 counter | TRPML3 ag conf
CC(=O)OCCn1c(C)[n+](CCOC(C)=O)c2cc(Cl)c(Cl)cc21 | 0 | 1 | 9 | 0 | 2 | x | x
Cc1nc(C)c(C(=O)OCC(=O)NCCc2ccc(S(N)(=O)=O)cc2)s1 | x | 1 | 0 | x | 0 | x | x
Cc1ccc(-c2oc3ccccc3c(=O)c2O)cc1 | 0 | 7 | -10 | -1 | 6 | x | x
Cc1ccc(S(=O)(=O)N(C)c2cc(S(=O)(=O)N3CCC(C)CC3)c(C)cc2C)cc1 | -1 | 1 | -14 | 40* | -1 | -1 | 73*
COc1ccc(C2SCCN2C(=S)Nc2ccc(Cl)cc2)cc1 (centres undefined) | 1 | 15 | -13 | 0 | 9 | x | x
CC1(C)Cc2cccc(Oc3ccc(S(=O)(=O)N4CCCCC4)cn3)c2O1 | -2 | -2 | -14 | 20* | -1 | -1 | 30*
O=C(c1ccc2ccccc2c1)N1CCCC1 | x | -2 | -14 | x | 0 | x | x
CCOc1ccccc1N1CCN(S(=O)(=O)c2ccc(Cl)s2)CC1 | -1 | -2 | -6 | 38* | -1 | -2 | 27*
Cc1cc2nc3c(=O)[nH]c(=O)[nH]c3nc2c([N+](=O)[O-])c1N | 15 | x | x | 12* | x | 7 | 5
COC(=O)c1ccc(Cl)cc1N(Cc1c(F)cccc1Cl)S(C)(=O)=O | 4 | -4 | -3 | 70* | -1 | 11 | 84*
Cc1ccccc1Cn1cc(CCC(=O)N2CCOCC2)c2ccccc21 | x | 0 | -11 | x | 1 | x | x
CCOC(=O)CSc1nc2c(sc(=S)n2-c2ccccc2OC)c(=O)n1Cc1ccco1 | 12 | 1 | -3 | 40* | 0 | 16 | 59*
COc1ccc(C2(C)NC(=O)N(CC(=O)Nc3cccnc3Cl)C2=O)cc1 (centres undefined) | x | 7 | -3 | x | 5 | x | x
CC(C)(C)CNC(=O)c1cccc2c1C(=O)c1ccc(N3CCCC3)cc1S2(=O)=O | x | 8 | -9 | x | 11 | x | x
C=CCN1C(=O)c2cccc3c(N4CCCCC4)ccc(c23)C1=O | 9 | 9 | -6 | 4 | 10 | x | x
Cc1ccc(-c2c[n+](CC(=O)c3cccs3)c3n2CCC3)cc1 | -1 | 0 | -6 | 0 | -1 | x | x
COc1ccc(OC)c(S(=O)(=O)N2CCCc3ccccc32)c1 | -1 | -3 | -14 | 48* | 0 | -1 | 56*
C/C(Cn1nnc([N+](=O)[O-])n1)=N\NC(=O)c1ccccc1 | -3 | 0 | -5 | 0 | 1 | x | x
Cc1ccc(S(=O)(=O)N2CCCCCC2)cc1[N+](=O)[O-] | -1 | -3 | -6 | 12* | -2 | -1 | 19*
O=C(Nc1ccccc1C(=O)Nc1nnc(C(F)(F)F)s1)c1ccccc1Cl | 23* | 10 | -14 | 13* | 12 | x | x
COc1ccc2[nH]c(=O)c(-c3noc(-c4ccccc4)n3)cc2c1 | 0 | -1 | -4 | 1 | -1 | x | x
COc1ccc(S(=O)(=O)N2CCCC2)cc1Br | x | 1 | 0 | x | 0 | x | x
CC1CCCCC12NC(=O)N(CC(=O)N1CCN(S(=O)(=O)/C=C/c3ccccc3)CC1)C2=O (centres undefined) | x | 0 | -10 | x | -1 | x | x
CN(C)c1ccc(/C=C(/C(=O)c2ccc(Cl)cc2Cl)n2cncn2)cc1 | 15 | 21* | -14 | 12* | 29* | 22* | 12*
Cc1ccc(NC(=S)NNc2ncc(C(F)(F)F)cc2Cl)c(C)c1 | 0 | 9 | -16 | 0 | 4 | x | x
SMILES | zfTRPN1 agonist | OXTR ag | OXTR potentiate | TRPML3 agonist | V1R ag counter | TRPN1 counter | TRPML3 ag conf
COc1ccc(CCN2C(=O)CSC2=Nc2ccc(C(C)C)cc2)cc1OC | 5 | 0 | -15 | 13* | 8 | 5 | 14*
COc1cccc(NC(=S)NC(=O)Cc2ccc(Cl)cc2)c1 | x | 25* | -19 | x | 31* | x | x
On1onc2c3cc(-c4ccccc4)nc3ccc21 | 1 | 3 | -10 | 12* | 1 | 3 | 1
COc1ccc(/C(N)=N/OC(=O)CN(C)S(=O)(=O)c2ccc(C)cc2)cc1 | -1 | x | x | 84* | x | x | x
COc1c(S(=O)(=O)N2CCCC2)ccc(Cl)c1Cl | 0 | -1 | -7 | 12* | 0 | 0 | 8
COc1ccc2c(c1)sc(N)[n+]2Cc1cc(C)cc2cccnc12 | -1 | 3 | -7 | -1 | 4 | x | x
CC1CCN(C(=O)C2CCN(CCCc3ccccc3)CC2)CC1 | 0 | -1 | -9 | 1 | 0 | x | x
CCc1ccc(NC(=O)C2(c3ccccc3)CC2(Cl)Cl)cc1 (centres undefined) | 14 | 25* | -25 | 6 | 30* | x | x
Oc1ccc(NCc2cccs2)cc1 | x | 0 | -10 | x | 0 | x | x
CCOC(=O)N1CCN(S(=O)(=O)c2ccc(OC)c(Cl)c2Cl)CC1 | 2 | 4 | -17 | 1 | 3 | x | x
COc1ccc(S(=O)(=O)N2CCCCC2)cc1C(C)C | 3 | -2 | -13 | 74* | 0 | -2 | 138*
Cc1ccc(N2C(=O)c3ccc(C(=O)N4CCN(Cc5ccccc5)CC4)cc3C2=O)cc1 | 9 | 30* | -10 | 3 | 40* | x | x
Cc1ccc(/C(N)=N/OC(=O)CN(C)S(=O)(=O)c2ccc(C)cc2)cc1 | x | 0 | -8 | x | 4 | x | x
COC(=O)C1(C(C[N+](=O)[O-])c2ccco2)C(=O)NCC1c1ccccc1 (centres undefined) | 0 | 0 | 10 | 17* | 1 | 2 | 23*
Clc1ccc(C2=Nn3c(nnc3-c3n[nH]c4c3CCC4)SC2)cc1Cl | -2 | -2 | -4 | -1 | -1 | x | x
CCOc1cc(/C=C2\SC(=S)N(C(C(=O)O)c3ccccc3)C2=O)ccc1O (centres undefined) | 14 | 38* | -34 | 13* | 32* | 33* | 15*
O=C(CN1CCc2ccccc21)NC(=O)NCc1ccccc1 | -1 | 0 | -2 | -1 | 2 | x | x
CC(C)Cc1nnc(NC(=O)CN2C(=O)NC3(CC(C)CC(C)(C)C3)C2=O)s1 (centres undefined) | x | -1 | -11 | x | 0 | x | x
COc1ccccc1-n1c(=O)oc2ccc(Cl)cc2c1=O | 24* | 12 | -20 | 12* | 12 | x | x
Cc1cc(N2CCOCC2)nc(N)n1 | 10 | 2 | -5 | 12* | 2 | 9 | 7
O=C(Nc1ccc2c(c1)OCO2)C(c1ccccc1)N1CCCCC1 (centres undefined) | x | -2 | -1 | x | 11 | x | x
